The values below come from PubChem BioAssay AID871 (The Scripps Research Institute Molecular Screening Center, 2007).

Out of some 190,000 compounds screened, about 1,800 (0.95%) were called active. Shown is part of a subset that was picked to be rich in actives. Values without a mark were called inactive.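 Rule for the calls: active = activation above the screen-wide mean of compound activation plus 3 SD (cut at about 130% in these data); inactive = the rest.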

The assay in a line: enhancers of STAT3 transcriptional signaling – U3A cells, luciferase, luminescence, MLSCN library, primary screen (AID 871).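 Note: 0% = background luminescence of wells with medium and substrate only.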 The settings on record: IL-6 STAT3-luciferase reporter, at 5.6 µM, hits give high values, 100% = signal with IL-6 EC80 alone. The procedure, abridged:
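Test system: human U3A cells carrying STAT3-luciferase construct; control set: IL-6-only wells as 100% reference; timing: compound pre-incubation 1 h before IL-6, then 6 h stimulation at 37 °C; also added: IL-6 stimulus at 33 ng/mL final; evaluation: % activation versus median of IL-6-stimulated wells; detection: reporter luminescence signal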
On the technique in general: Reporter assays use an easily measured gene product as a stand-in for the process of interest.
As for `O=C(COc1ccccc1Cl)Nc1ccc(C(=O)c2ccc(C(=O)O)cc2)cc1`, the activation (% of control) is 85.3%.

In the case of `COc1ccc(Cc2nnc(NC(=O)c3cc(OC)c(OC)c(OC)c3)s2)cc1OC`, the activation (% of control) is 91.5%.

As to `O=C(O)CS/C(=C\c1ccc(F)cc1)c1nc2ccccc2s1`, the activation (% of control) was 136% (active).

In the case of `CCOc1ccc(C2c3[nH]c4ccccc4c3CCN2Cc2cn(CC)nc2C)cc1` (stereo unspecified), the activation (% of control) was 140% (active).

Regarding `CN(NC(=O)c1ccccc1)c1nc2ccccc2nc1C(F)(F)F`, the activation (% of control) is 96%.

On to `CSc1nc(O)c(Cc2ccccc2)c(=O)[nH]1`, for which the activation (% of control) is 95.3%.

For the compound `O=C(Cn1nnc2ccccc2c1=O)NCc1ccc(Cl)cc1`, the activation (% of control) is 101%.

Regarding `O=C1CCCN1CCCNc1ncnc2c1[nH]c1ccccc12`, the activation (% of control) is 151% (active).

Consider `CSCCC(NC(=O)COc1ccccc1)C(=O)OCC(=O)c1cc2ccccc2o1` (stereo unspecified), for which the activation (% of control) is 116%.

For `CCOC(=O)CN(C)Cc1c[nH]c2ccccc12`, the activation (% of control) is 137% (active).

For `COc1ccc2nc(Nc3nc4cc5c(cc4s3)OCCO5)sc2c1`, the activation (% of control) is 93.3%.

In the case of `COc1cc(NS(=O)(=O)c2ccc(N/C=C(\C=O)c3nc4cc(Cl)ccc4o3)cc2)nc(OC)n1`, the activation (% of control) was 159% (active).

As for `Cc1ccc(C(=O)Nc2cccc3ncccc23)cc1[N+](=O)[O-]`, the activation (% of control) is 94.5%.

With `CC(=O)Nc1ccc(NC(=O)COc2ccccc2C(=O)Nc2cccc(Cl)c2Cl)cc1`, the activation (% of control) is 136% (active).

Take `COc1ccc(/C=C(\NC(=O)c2ccc(OC)c(OC)c2)C(=O)NCCc2c[nH]c3ccccc23)cc1`: the activation (% of control) was 112%.

Regarding `C=CCCC(=O)Nc1nc(C)c(-c2csc(Nc3ccc(Cl)cc3)n2)s1`, the activation (% of control) is 159% (active).

Consider `Cc1cccc(Nc2nc3c(S(=O)(=O)c4ccccc4)nnn3c3ccccc23)c1C`, for which the activation (% of control) is 105%.

`COc1ccc(NC(=O)C(=O)NCC(=O)Nc2cccc(C(F)(F)F)c2)cc1`: the activation (% of control) was 98.3%.

On to `Cc1ccc2c(Cl)c(C(=O)Nc3nn[nH]n3)sc2c1`, for which the activation (% of control) was 96%.

For `CCCn1c(C)cc(/C=C(\C#N)C(=O)OCC(=O)Nc2cc(OC)c(OC)c(OC)c2)c1C`, the activation (% of control) was 103%.

In the case of `CN1C(=O)/C(=N/OC(=O)c2ccccc2Br)c2ccccc21`, the activation (% of control) is 100%.

Take `O=C(CSc1nc2ccccc2[nH]1)N/N=C/C=C\c1ccccc1[N+](=O)[O-]`: the activation (% of control) was 96.6%.

On to `O=C(O)CSCc1nc2ccccc2s1`, for which the activation (% of control) is 144% (active).

As for `COc1cccc(NC(=O)c2ccc3c(SCC(=O)O)c4c(nc3c2)CCCC4)c1`, the activation (% of control) was 106%.

For `COc1cc(/C=N/Nc2ccc(C)cc2)cc(Br)c1O`, the activation (% of control) was 115%.

Take `Cc1nc2scc(-c3cccs3)c2c(=O)n1N`: the activation (% of control) was 97.7%.

Regarding `CCOC(=O)c1c(-c2ccccc2)csc1NC(=S)NC(=O)c1ccccc1`, the activation (% of control) was 106%.

In the case of `Cc1nn2c3ccccc3nc2n(C)c1=O`, the activation (% of control) was 91%.

Consider `COC(=O)c1[nH]c2ccc(Br)cc2c1NC(=O)Oc1ccccc1`, for which the activation (% of control) is 102%.

With `CCCC(C)C(=O)OCC(=O)Nc1c(Br)cc(C)cc1Br` (stereo unspecified), the activation (% of control) was 102%.

For `CCCC(=O)N=c1sc2cccc(F)c2n1C`, the activation (% of control) was 113%.

Regarding `COc1cccc(NC(=O)C(Sc2nnnn2C)c2ccccc2)c1` (stereo unspecified), the activation (% of control) was 88.9%.

With `Cc1nc2ccccc2cc1OCc1ccc(F)cc1`, the activation (% of control) was 44.1%.

Consider `Cc1cccc2c(=O)n3c(nc12)CCCCC3`, for which the activation (% of control) was 102%.

`CN1CCN(CCCCOc2ccccc2-c2ccccc2)CC1`: the activation (% of control) is 96.6%.

In the case of `Cc1cc(O)cc(O)c1C(=O)Cc1cnn(-c2ccccc2)c1`, the activation (% of control) is 92.8%.

As for `CC(C)COP(=O)(c1ccc(N(C)C)cc1)C(Nc1ccccc1)c1cccnc1` (stereo unspecified), the activation (% of control) was 106%.

`Cc1cc(NC(=O)CSc2nc3cc(Cl)ccc3c(=O)n2Cc2ccco2)no1`: the activation (% of control) was 103%.

Take `CCN1CCN(c2ccc(NC(=O)c3cnccn3)cc2)CC1`: the activation (% of control) was 100%.

`CCOC(=O)c1c(-c2cccc(C)c2)csc1NC(=O)c1c(-c2ccccc2)noc1C`: the activation (% of control) is 137% (active).

Regarding `COc1ccccc1-c1nnc(NC(=O)c2cccc(N3C(=O)CCC3=O)c2)o1`, the activation (% of control) is 116%.

For `Cc1ccc(Cl)cc1NC(=S)N(CCN(C)C)Cc1cccs1`, the activation (% of control) was 96.1%.

Turning to `CCOc1cc(N2CCOCC2)c(OCC)cc1NC(=O)c1cc(C)nc2ccccc12`, the activation (% of control) is 93.6%.

As to `COc1ccc(-c2c3c(=O)n(C)c(=O)n(C)c3cn2NC(C)=O)cc1`, the activation (% of control) is 109%.

For the compound `COc1ccc(C(=O)Nc2ccccc2C(=O)N/N=C/c2ccccc2OC)cc1`, the activation (% of control) was 105%.

As for `C/C(=N\NC(=O)CSc1nc2ccccc2c(=O)n1-c1ccccc1C)c1cccs1`, the activation (% of control) was 105%.

With `Cc1cccc(C2c3[nH]c4ccccc4c3CCN2C(=O)c2cc(-c3cccn3C)n[nH]2)n1` (stereo unspecified), the activation (% of control) was 134% (active).

For the compound `COc1cc(C(=O)Nc2nccs2)cc(OC)c1OC`, the activation (% of control) was 81%.

Regarding `CCn1c(SCC(=O)Nc2ccc(S(=O)(=O)Nc3onc(C)c3C)cc2)nnc1-c1ccccc1`, the activation (% of control) was 98.7%.

`Oc1c(C=Nc2cccc3nsnc23)ccc2ccccc12`: the activation (% of control) was 144% (active).

With `O=C1c2ccccc2NC(c2ccccc2O)N1NS(=O)(=O)c1ccccc1` (stereo unspecified), the activation (% of control) was 101%.

Turning to `COc1ccc(/C=C(\NC(=O)c2ccc(OCC(C)C)cc2)C(=O)OCc2ccco2)cc1`, the activation (% of control) was 111%.

Turning to `O=C(c1cn2ccccc2n1)N1CCc2c([nH]c3ccccc23)C1c1ccccn1` (stereo unspecified), the activation (% of control) is 105%.

In the case of `CCCCCCC(=O)Nc1nc(C)c(-c2csc(Nc3cc(Cl)ccc3OC)n2)s1`, the activation (% of control) was 105%.

With `COc1ccccc1C(=O)NNC(=O)c1ccc(NC(=O)c2ccccc2)cc1`, the activation (% of control) is 134% (active).

In the case of `Cc1ccc2c(c1)c1ncn(CCC3=CCCCC3)c(=O)c1n2C`, the activation (% of control) was 104%.

As to `Cc1ccc(C(=O)N2CCCC(c3ccccc3)=N2)cc1`, the activation (% of control) is 92.1%.

As to `O=C(c1ccc(-c2ccccc2)cc1)C1CCCN(C(=O)c2cncs2)C1` (stereo unspecified), the activation (% of control) was 98.2%.

As to `COC(=O)C(C)N=Cc1ccccc1` (stereo unspecified), the activation (% of control) was 102%.

In the case of `Cc1ccc(-n2c(SCC(=O)Nc3ncc(Cl)cc3Cl)nc3ccccc32)cc1`, the activation (% of control) is 98%.

In the case of `CCOc1ccc(NC(=S)N2CCC(N(C)CC3CCCO3)CC2)cc1` (stereo unspecified), the activation (% of control) was 102%.

On to `COc1ccc2c(c1)CCc1cn3ncc(C#N)c3nc1-2`, for which the activation (% of control) was 100%.

Take `COc1ccc2c(Cl)c(C(=O)NCc3ccco3)sc2c1`: the activation (% of control) was 95.9%.

On to `Cc1cccc(C(=O)Nc2nnc(Cc3c[nH]c4ccccc34)s2)c1`, for which the activation (% of control) is 157% (active).

On to `COc1ccc(NC(=O)ON=C2c3ccccc3-c3ccccc32)cc1`, for which the activation (% of control) is 152% (active).

Regarding `C=C(C)Cn1c(SCC(=O)NCc2ccco2)nc2sc3c(c2c1=O)CCC3`, the activation (% of control) is 104%.
